Compounds with a hit are over-represented: about 4.3% of the library has one in this group of screens.
SR-BI HDL uptake = inhibitors of SR-BI mediated HDL lipid uptake, primary screen, ldlA[mSR-BI] cells, fluorescence, single point | Scavenger receptor class B member 1 (Mus musculus), Q61009 | ldlA[mSR-BI] CHO cells, DiI-HDL uptake fluorescence, 3 h | inhibition, % at 12.5 µM | hit rate 0.96% among 320,000;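 active means mean replicate inhibition of at least 70% and a set share of replicates each scoring 70 or more; inconclusive means meets just one of the two criteria; inactive means fails both criteria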;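 further: 0% = median of neutral control wells and 100% = median of positive control wells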
SR-BI DiI-HDL act = activators of SR-BI mediated DiI-HDL uptake, primary screen, ldlA[mSR-BI] CHO cells, DiI fluorescence. activation, % at 12.5 µM. AID 504775, 2011. hit rate 0.096% among 320,000. 3 h; 100 = double the neutral-control signal;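 active means mean replicate activation of at least 60% and every replicate at or above 60%; inconclusive means mean or all-replicate condition met, but not both; inactive means mean below 60% and not all replicates reaching 60%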;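 further: 0% = median plate neutral-control signal and 100% = twice that signal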
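Material – SR-BI-overexpressing, LDLR-lacking CHO cells · Medium – BSA-supplemented, HEPES-buffered Ham's F12, pH 7.4 · Doses – single concentration · Times – compound with DiI-HDL co-incubation, 3 h at 37 °C · Measured by – bottom-read fluorescence, 550/595 nm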
Hep lipid drop = inhibitors of hepatocyte lipid droplet formation, primary screen, imaging, high-throughput imaging, BODIPY stain; hit rate 0.4% among 240,000; AML12 mouse hepatocytes, oleate lipid droplets; inhibition, % at 6.5 µM;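 active means lipid droplet intensity inhibited by at least 50%, with more than 500 cells counted; inconclusive means wells with under 300 cells, treated as cytotoxic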
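Assay system: AML12 mouse liver cells | Compound: 6.5 µM single-point dosing | Schedule: Overnight exposure | Technique: Fluorescence imaging, 20x objective, two fields per well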
AHR activator = AHR activators, primary screen, cell-based, luminescence, luciferase reporter, human. AHR-responsive luciferase reporter cells. Aryl hydrocarbon receptor (Homo sapiens), P35869. activation, % at 5 µM. AID 2796, 2010. hit rate 2.5% among 320,000; in the data active means activation above about 47%;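 further: 0% = vehicle wells and 100% = reference agonist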
CR mimetic SO = reduction of superoxide in aged yeast, primary screen, HTS. S. cerevisiae aged cells, superoxide DHE fluorescence; stronger effect = lower value. superoxide response (% of plate mean), % at 10 µM. hit rate 0.18% among 330,000. AID 2690, 2010;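 active means superoxide response under a set limit, about three screen SD below normal, cut at about 65% in these data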;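 further: yeast aged for seven days with compound at 30 °C before DHE staining; 100% = average MFI of all compound-treated wells on the plate with controls excluded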
SMARCA2 activ = SMARCA2 (BRM) function activators, primary screen, cell-based, luminescence, high throughput; MG213 cells, MMTV-luciferase reporter, dexamethasone, overnight; activation, % at 9.1 µM; hit rate 1% among 370,000; AID 652017, 2013; in the data active means activation above about 7.8%;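 further: 0% = vehicle wells and 100% = reference activator wells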
DiI quencher = counter-screen for SR-BI lipid transfer inhibitors: DiI fluorescence quenchers; hit rate 20% among 470; AC50, µM (titrated, usually from 35 µM), without a hit: at the highest dose activity change, negative = quenching; shares compounds with SR-BI HDL uptake; cell-free DiI-HDL fluorescence quenching, 30 min;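 active means quenching, a falling signal, with AC50 below a set limit tied to the top valid dose, actives reach about 32 µM in these data; inconclusive means no clear call, values can overlap the other calls; inactive means rising signal, and the rest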
An asterisk follows results filed as active; ? = inconclusive; . = no result shown.

SMILES	SR-BI HDL uptake	SR-BI DiI-HDL act	Hep lipid drop	AHR activator	CR mimetic SO	SMARCA2 activ	DiI quencher
O=C1[C@@H]2Cc3c([nH]c4ccccc34)C(c3cccc([N+](=O)[O-])c3)N2C(=O)CN1CCCO (stereo partly specified)	82*	-82	-3	15	93	2	-16%
O=C(CCCC(=O)N(CC(=O)NC1CCCC1)C1CCCC1)Nc1ccccn1	?	-74	.	2	101	-2	1%
CNc1nc(-c2ccc3c(c2)CCN3C(=O)c2ccccc2F)c(C)s1	57	-57	-13	-7	93	2	-4%
COc1cc(OC)cc(C(=O)Nc2cccc(NC(=O)c3cc(OC)cc(OC)c3)n2)c1	82*	-82	.	21	101	-1	6%
O=C(Nc1ncc(Cc2cccc(C(F)(F)F)c2)s1)c1ccc(-c2cccc([N+](=O)[O-])c2)o1	51	-51	14	-6	100	-3	-10%
O=C(NCc1ccccc1Cl)C1CCCN(c2nc3ccccc3o2)C1 (stereo unspecified)	.	.	.	.	.	-6	.
Cc1cc(NS(=O)(=O)c2ccc(NC(=O)CSc3nnc(-c4ccncc4)n3-c3ccccc3)cc2)nc(C)n1	.	.	.	.	.	-3	.
Cc1nc(Nc2ccc(Cl)cc2)c2nnn(Cc3ccccc3)c2n1	23	-23	2	43	110	-1	.
COc1cc(/C=N/NC(=O)Cc2csc(C)n2)ccc1OCC(C)C	82*	-82	-1	6	105	3	-2%
CCOC(=O)[C@]12CCCC=C1N(Cc1ccc(OC)cc1)C(=O)[C@@H]2CC(=O)NCc1ccc(C)o1	.	.	.	.	.	0	.
CCOC(=O)Nc1cccc(NC(=O)c2cc(OC)cc(OC)c2)c1	74*	-74	-9	1	102	-2	10%
CCSCC1COC(c2cccn2Cc2ccc(C)cc2)=N1 (stereo unspecified)	?	-70	.	1	85	1	-5%
COc1ccc(C)cc1N(CC(=O)NC1CCCC1)C(=O)Cn1nnc(-c2ccc(C)o2)n1	76*	-77	-37	.	.	-3	-2%
Cc1cccc(N2CCN(C(=O)Cn3cccc3C(=O)c3ccccc3)CC2)c1C	73*	-73	.	-1	97	-5	-7%
COc1ccc(/C=N/NC(=O)c2nnn(-c3nonc3N)c2-c2cccc(OC)c2)cc1	30	-30	-11	2	116	-3	.
Cc1ccc(-c2cc(C(F)F)n3ncc(C(=O)N4CCN(c5cccc(C)c5C)CC4)c3n2)cc1	46	-46	1	3	106	-4	1%
O=C1NC(=O)C2(CCCc3ccc(N(CCO)CCO)cc32)N1 (stereo unspecified)	.	.	.	.	.	0	.
Cc1nc(C(=O)Nc2ccccc2Cl)cc2c1[nH]c1ccccc12	?	-55	.	10	92	-1	.
COc1ccc(CNC(=O)C2CCCN(c3nc4ccccc4o3)C2)cc1 (stereo unspecified)	.	.	.	.	.	-6	.
CC(=O)Nc1cccc(-c2cc(C(C)=O)c3n(c2=O)CCC3)c1	.	.	.	.	.	1	.
COc1ccc(C2C(C(=O)Nc3cc(Cl)ccc3F)CCC(=O)N2c2ccc(OC)cc2)cc1 (stereo unspecified)	.	.	.	.	.	2	.
CN1[C@@H](Cc2ccccc2)COc2cccc(N3CCSCC3)c2S1(=O)=O	.	.	.	.	.	-2	.
CCOC(=O)c1cccc(NC(=O)Nc2cc(OC)ccc2OC)c1	109*	-109	20	9	103	-4	4.8µM*
Cc1ccc(Cn2nnc3c2-c2ccccc2S(=O)(=O)N(C)C3)cc1	.	.	.	.	.	-6	.
CC1OC(OCC2OC(Oc3c(-c4ccc(O)cc4)oc4cc(O)cc(O)c4c3=O)C(O)C(O)C2O)C(O)C(O)C1O (stereo unspecified)	-24	24	9	0	84	-2	.
SMILES	SR-BI HDL uptake	SR-BI DiI-HDL act	Hep lipid drop	AHR activator	CR mimetic SO	SMARCA2 activ	DiI quencher
Cc1cc(C)n(CC(=O)NC2CCCc3c2cnn3-c2ccc(C)c(C)c2)n1 (stereo unspecified)	?	-72	9	4	88	-2	-2%
COC(=O)[C@]1(CNC(=O)c2cc(F)ccc2F)CC(=O)N(C)[C@@H]1c1ccccc1	.	.	.	.	.	-3	.
COC[C@@H](O)[C@H]1OCc2cccc(OC)c2[C@@H]1/C=C/c1ccccc1	.	.	.	.	.	-3	.
O=[N+]([O-])c1cc2c(cc1/C=N/Nc1nc(N3CCCC3)nc(N3CCCC3)n1)OCO2	45	-45	-18	13	99	-3	.
O=C(O)CC(C(=O)Nc1cccc(C(F)(F)F)c1)C1CCCO1 (stereo unspecified)	-17	17	1	0	98	-4	-3%
O=C1NC2(Nc3ccccc31)C(=O)Nc1ccc(Br)cc12 (stereo unspecified)	3	-3	0	33	107	-2	.
COc1ccc(C2/C=C\CN(S(=O)(=O)c3ccc4ccccc4c3)CC(=O)N2Cc2ccc(F)cc2)cc1 (stereo unspecified)	48	-48	-44	0	99	-1	4%
CCOc1ccc(C(=O)Nc2ccc(S(=O)(=O)N3C[C@@H]4C[C@@H](C3)c3cccc(=O)n3C4)cc2)cc1	75*	-75	.	-1	79	1	-1%
CCOC(=O)[C@]12CCCCC/C=C\1N(Cc1ccc(OC)cc1)C(=O)[C@H]2CC(=O)NCc1cccc(C(F)(F)F)c1	.	.	.	.	.	-1	.
Cc1cccc(-c2cccc3c4c([nH]c23)[C@@H]2C[C@H](N(C)C(=O)C3CCCCC3)[C@H]([C@H](C)O)CN2CC4)c1	.	.	.	.	.	4	.
CCOC(=O)N1CCN(CC(O)COC2CC(C)CCC2C(C)C)CC1 (stereo unspecified)	78*	-78	-6	3	106	-1	-4%
CC(=O)O[C@H]1C[C@@H](n2cnc3c(Cl)ncnc32)[C@@H]2OC(C)(C)O[C@@H]21	.	.	.	.	.	6	.
COc1ccc(S(=O)(=O)N2CCC(C(=O)NN3CCCCC3)CC2)cc1OC	-9	9	.	-1	90	1	-2%
O=C(OCc1cn(Cc2ccc(F)cc2F)nn1)N1CCOCC1	.	.	.	.	.	-2	.
Cc1ccc(Sc2nc(-c3ccccc3)nnc2C(F)(F)F)cc1	?	-70	4	-2	96	-3	-1%
Cc1c(C(=O)c2ccc(Cl)cc2Cl)cnc2cc3c(cc12)OCO3	15	-15	10	16	106	-5	.

Source: PubChem BioAssay (several laboratories)
